We go through six compounds from ChEMBL document CHEMBL1156741, “Development of photoaffinity probes for gamma-secretase equipped with a nitrobenzenesulfonamide-type cleavable linker” (Bioorg Med Chem Lett, 2009).

Assay [1] concerns the target T1, Gamma-secretase (Homo sapiens) (UniProt Q96BI3+Q9NZ42+Q8WW43+P49768+Q92542+P49810). As to the kind of experiment: Binding affinity to gamma-secretase in human HeLa cell lysate assessed as presenilin 1 C-terminal fragment photolabeling by Western blotting. It counts as cell-free. The method in brief: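 CHAPSO-solubilized HeLa cell lysate (about 150 µg) was mixed with the probe and photolabeled. PS1 CTF labeling was then detected by western blotting on nitrocellulose with chemiluminescence.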

Assay [2] can be described thus: Inhibition of gamma-secretase assessed as inhibition of Abeta40 generation at 1 uM.
Assay [3] is described as follows: Inhibition of gamma-secretase assessed as inhibition of Abeta42 generation at 1 uM.
Assay [4] deals with T1, Gamma-secretase (Homo sapiens). As to the kind of experiment: Binding affinity to gamma-secretase in human HeLa cell lysate assessed as biotinylated presenilin 1 C-terminal fragment by Western blotting in presence of 2-mercaptoethanol. It counts as cell-free. The method, boiled down: (§1)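 Streptavidin sepharose beads carrying biotinylated proteins captured after photolabeling were treated in carbonate buffer (pH 9.2) with 2% SDS, with or without 3% 2-mercaptoethanol, for 4 h at 20 °C. Proteins were transferred to nitrocellulose and detected by western blotting with chemiluminescence.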

Assay [5] shares this target. As to the kind of experiment: Binding affinity to gamma-secretase in human HeLa cell lysate assessed as biotinylated presenilin 1 C-terminal fragment by Western blotting in absence of 2-mercaptoethanol. It counts as cell-free. The method, boiled down:
as §1

The source made the active and inactive calls. The rule behind the calls is not given here.

Turning to `C[C@H](NC(=O)[C@@H](NC(=O)Cc1cc(F)cc(F)c1)c1ccccc1)C(=O)NCc1ccc(C(=O)c2ccc(CNCCCCCC(=O)NCCCCCCCN(C)S(=O)(=O)c3ccc(C(=O)NCCCCCC(=O)CCCC[C@@H]4SC[C@@H]5NC(=O)N[C@@H]54)cc3[N+](=O)[O-])cc2)cc1`, in assay [1], the result was Active. In addition, the inhibition in assay [2] is 78.2%; in assay [3], 59.3%.
Taken in the same sequence, the figures for `C[C@H](NC(=O)[C@@H](NC(=O)Cc1cc(F)cc(F)c1)c1ccccc1)C(=O)NCc1ccc(C(=O)c2ccc(CNCC(=O)NCCCCCCCN(C)S(=O)(=O)c3ccc(C(=O)NCCCCCC(=O)CCCC[C@@H]4SC[C@@H]5NC(=O)N[C@@H]54)cc3[N+](=O)[O-])cc2)cc1` were “Active”, 81.9% and 77%.
As for `C[C@H](NC(=O)[C@@H](NC(=O)Cc1cc(F)cc(F)c1)c1ccccc1)C(=O)NCc1ccc(C(=O)c2ccc(CNCCCCCCCC(=O)NCCCN(C)S(=O)(=O)c3ccc(C(=O)NCCCCCC(=O)CCCC[C@@H]4SC[C@@H]5NC(=O)N[C@@H]54)cc3[N+](=O)[O-])cc2)cc1`, the result in assay [1] and in assay [4] was Active. Further, the inhibition was 62.8% in assay [2] and 66.2% in assay [3]. In addition, the outcome in assay [5] was inactive.
In the case of `C[C@H](NC(=O)[C@@H](NC(=O)Cc1cc(F)cc(F)c1)c1ccccc1)C(=O)NCc1ccc(C(=O)c2ccc(CNCCCCCCCC(=O)NCCCCCCCN(C)S(=O)(=O)c3ccc(C(=O)NCCCCCC(=O)CCCC[C@@H]4SC[C@@H]5NC(=O)N[C@@H]54)cc3[N+](=O)[O-])cc2)cc1`, the result in assay [1] was Active. The values for the inhibition in assay [2] and in assay [3] were 62.3% and 89.3%, respectively.
As to `C[C@H](NC(=O)[C@@H](NC(=O)Cc1cc(F)cc(F)c1)c1ccccc1)C(=O)NCc1ccc(C(=O)c2ccc(CNCCCCCC(=O)NCCCN(C)S(=O)(=O)c3ccc(C(=O)NCCCCCC(=O)CCCC[C@@H]4SC[C@@H]5NC(=O)N[C@@H]54)cc3[N+](=O)[O-])cc2)cc1`, in assay [1], the outcome was Active. The inhibition in assay [2] is 54.9%; in assay [3], 60.2%.
`C[C@H](NC(=O)Cc1cc(F)cc(F)c1)C(=O)N[C@H](C(=O)OC(C)(C)C)c1ccccc1`: the results for the inhibition in assay [2] and in assay [3] were 77.4% and 76.3%, respectively.
